What was measured:
Cladosporium cucumerinum [1] = test: Fungicidal activity against Cladosporium cucumerinum infected drug-pretreated cucumber two seeded leaves assessed as decrease in disease index at 500 ug/ml (acetone Rvb = 3.18 +/-0.75%); format: functional
How it was run: (§1)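 Greenhouse cucumber assay. Fungi kept on PDA at 4 °C and cultured at 24 ± 1 °C. Plants at the two-seed-leaf stage had leaves hand-sprayed at 500 μg/mL, then were inoculated and held at 24 ± 1 °C, >80% RH. Efficacy = (CK − PT)/CK × 100, from average disease indices.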

Rhizoctonia solani [2] = test: Fungicidal activity against Rhizoctonia solani infected drug-pretreated cucumber two seeded leaves assessed as decrease in disease index at 500 ug/ml (acetone Rvb = 2.22 +/-0.79%); format: functional; how it was run: as §1
Corynespora cassiicola [3] = test: Fungicidal activity against Corynespora cassiicola infected in drug-pretreated cucumber two seeded leaves assessed as decrease in disease index at 500 ug/ml (acetone Rvb = 5.23 +/-0.88%); format: functional; how it was run: as §1
Botrytis cinerea [4] = test: Fungicidal activity against Botryotinia fuckeliana infected in drug-pretreated cucumber two seeded leaves assessed as decrease in disease index at 500 ug/ml (acetone Rvb = 1.53 +/-0.21%); format: functional; how it was run: as §1
Rhizoctonia solani [5] = test: Fungicidal activity against Rhizoctonia solani infected drug-pretreated cucumber two seeded leaves assessed as decrease in disease index at 3% AS formulation (acetone Rvb = 2.22 +/-0.79%); format: functional; how it was run: as §1
Corynespora cassiicola [6] = test: Fungicidal activity against Corynespora cassiicola infected in drug-pretreated cucumber two seeded leaves assessed as decrease in disease index at 75% WP formulation (acetone Rvb = 5.23 +/-0.88%); format: functional; how it was run: as §1
Cladosporium cucumerinum [7] = test: Fungicidal activity against Cladosporium cucumerinum infected drug-pretreated cucumber two seeded leaves assessed as decrease in disease index at 40% EC formulation (acetone Rvb = 3.18 +/-0.75%)
Botrytis cinerea [8] = test: Fungicidal activity against Botryotinia fuckeliana infected in drug-pretreated cucumber two seeded leaves assessed as decrease in disease index at 40% SC formulation (acetone Rvb = 1.53 +/-0.21%); format: functional; how it was run: as §1

Row | SMILES | Efficacy (Cladosporium cucumerinum [1]) [%] | Efficacy (Rhizoctonia solani [2]) [%] | Efficacy (Corynespora cassiicola [3]) [%] | Efficacy (Botrytis cinerea [4]) [%] | Efficacy (Rhizoctonia solani [5]) [%] | Efficacy (Corynespora cassiicola [6]) [%] | Efficacy (Cladosporium cucumerinum [7]) [%] | Efficacy (Botrytis cinerea [8]) [%]
1 | O=C(N/N=C/c1ccc(Cl)cc1)c1ccc(-c2ccccc2F)o1 | 37.3 | -5.2 | -3.05 | 27 | – | – | – | –
2 | OCC1=C[C@H](N[C@H]2C[C@H](CO)[C@@H](O[C@@H]3O[C@H](CO)[C@@H](O)[C@H](O)[C@H]3O)[C@H](O)[C@H]2O)[C@H](O)[C@@H](O)[C@@H]1O [VALIDAMYCIN] | – | – | – | – | 93.68 | – | – | –
3 | CCC(=O)N1N=C(c2ccc(-c3ccccc3Cl)o2)OC1c1ccc(Br)cc1 (stereo not drawn) | 23.98 | 63.87 | 41.18 | 13.91 | – | – | – | –
4 | COc1ccc(C(=O)NNC(=O)c2ccc(-c3ccc([N+](=O)[O-])cc3)o2)cc1 | 57.89 | 24.45 | 36.36 | 29.9 | – | – | – | –
5 | CC(=O)N1N=C(c2ccc(-c3ccccc3F)o2)OC1c1ccc(Cl)cc1 (stereo not drawn) | 31.11 | 66.28 | 28.85 | 18.89 | – | – | – | –
6 | O=C(N/N=C/c1ccccc1Cl)c1ccc(-c2ccc(F)cc2)o1 | -22 | 8 | 13.87 | 72 | – | – | – | –
7 | CCC(=O)N1N=C(c2ccc(-c3ccc(F)cc3)o2)OC1c1ccccc1Cl (stereo not drawn) | 31.48 | 52.33 | 46.75 | -24.9 | – | – | – | –
8 | Cc1ccc(C(=O)NNC(=O)c2ccc(-c3ccc(Cl)cc3)o2)cc1 | 29.8 | 19.8 | 50.87 | 4.35 | – | – | – | –
9 | O=C(N/N=C/c1ccccc1)c1ccc(-c2ccc(Cl)cc2)o1 | -8.1 | 10.2 | 50.78 | 11 | – | – | – | –
10 | COc1ccc(-c2nnc(-c3ccc(-c4ccccc4[N+](=O)[O-])o3)o2)cc1 | 15 | 48.48 | 48.61 | 92.68 | – | – | – | –
11 | N#Cc1c(Cl)c(Cl)c(Cl)c(C#N)c1Cl [CHLOROTHALONIL] | – | – | – | – | – | 93.53 | – | –
12 | COc1ccc(-c2nnc(-c3ccc(-c4ccc([N+](=O)[O-])cc4)o3)o2)cc1 | 12.35 | -3.97 | 10.59 | 47.83 | – | – | – | –
13 | O=C(NNC(=O)c1ccccc1Cl)c1ccc(-c2ccc(F)cc2)o1 | 30.32 | 69.35 | 34.26 | 89.57 | – | – | – | –
14 | CCOc1ccc(-c2nnc(-c3ccc(-c4ccccc4[N+](=O)[O-])o3)o2)cc1 | 8.89 | 65.58 | 74.71 | 33.75 | – | – | – | –
15 | C[Si](Cn1cncn1)(c1ccc(F)cc1)c1ccc(F)cc1 [FLUSILAZOLE] | – | – | – | – | – | – | 95.56 | –
16 | Cc1ccc(-c2nnc(-c3ccc(-c4ccc(Cl)cc4)o3)o2)cc1 | 5.85 | 24.13 | 28.24 | 42.38 | – | – | – | –
17 | CC(=O)N1N=C(c2ccc(-c3ccccc3Cl)o2)OC1c1ccc(Br)cc1 (stereo not drawn) | 16.67 | 14.3 | 32.03 | 23.23 | – | – | – | –
18 | O=[N+]([O-])c1ccccc1-c1ccc(-c2nnc(-c3ccc(Cl)cc3)o2)o1 | 17.2 | 94.38 | 15.17 | -30.02 | – | – | – | –
19 | Clc1ccccc1-c1ccc(-c2nnc(-c3ccc(Br)cc3)o2)o1 | 17.9 | -1.16 | 90.59 | -2.61 | – | – | – | –
20 | CC(=O)N1N=C(c2ccc(-c3ccc(Cl)cc3)o2)OC1c1ccccc1 (stereo not drawn) | 45.61 | 69.09 | 35.29 | 70.71 | – | – | – | –
21 | Fc1ccc(-c2ccc(-c3nnc(-c4ccccc4Cl)o3)o2)cc1 | 7.78 | 25.54 | 27.94 | 76.52 | – | – | – | –
22 | CCOc1ccc(C(=O)NNC(=O)c2ccc(-c3ccc([N+](=O)[O-])cc3)o2)cc1 | 28.35 | 71.9 | 38.24 | 79.13 | – | – | – | –
23 | CC(=O)N1N=C(c2ccc(-c3ccc(F)cc3)o2)OC1c1ccccc1Cl (stereo not drawn) | 40 | 31.03 | 28.72 | 76.28 | – | – | – | –
24 | CCOc1ccc(C(=O)NNC(=O)c2ccc(-c3ccccc3[N+](=O)[O-])o2)cc1 | 10 | 78.93 | 18.82 | -43.27 | – | – | – | –
25 | O=C(NNC(=O)c1ccc(-c2ccccc2[N+](=O)[O-])o1)c1ccc(Cl)cc1 | 14.44 | 95.56 | 66.09 | 79.58 | – | – | – | –
26 | COc1ccc(C(=O)NNC(=O)c2ccc(-c3ccccc3[N+](=O)[O-])o2)cc1 | 2.61 | 56.45 | 28.35 | 35.5 | – | – | – | –
27 | Cc1cc(C)nc(Nc2ccccc2)n1 [PYRIMETHANIL] | – | – | – | – | – | – | – | 69.57
28 | O=C(N/N=C/c1ccc(Br)cc1)c1ccc(-c2ccccc2Cl)o1 | 19.75 | 57.85 | 28.79 | 91.76 | – | – | – | –
29 | O=C(NNC(=O)c1ccc(-c2ccccc2Cl)o1)c1ccc(Br)cc1 | 14.2 | 49.42 | 8.24 | 24.64 | – | – | – | –
30 | CCOc1ccc(-c2nnc(-c3ccc(-c4ccc([N+](=O)[O-])cc4)o3)o2)cc1 | 16.48 | 63.47 | 25.49 | 77.78 | – | – | – | –

Source: ChEMBL document CHEMBL3045525, “Synthesis and fungicidal activity of novel 2,5-disubstituted-1,3,4-oxadiazole derivatives” (2012)
